Calls of active or inactive are those of the source. No cut-off for these calls is given here.
Assays:
Mus musculus [1] = assay: Antidepressant activity in Albino mouse assessed as duration of immobility at 10 mg/kg, ip by forced-swimming test; type: functional; details: route intraperitoneal
How it was run: (§1)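 Porsolt forced-swim test in albino mice. Drug given ip at 0.5 ml/20 g body weight, 1 h before testing. Controls received 1% aqueous Tween 80. Each mouse was placed singly in a water-filled Plexiglas cylinder for 6 min. Immobility (floating upright with only slight movements to stay afloat) was timed over the last 4 min.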

Mus musculus [2] = assay: Neurotoxicity in Albino mouse at 300 mg/kg, ip after 4 hrs by RotaRod test; type: toxicity, organism-based; set-up: dose 300 mg/kg, route intraperitoneal; details: in vivo
How it was run: (§2)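 Phase I protocol of the NINCDS antiepileptic drug development programme in albino mice, covering MES, subcutaneous pentylenetetrazole (metrazol) and rotarod neurotoxicity. Doses were 30, 100 and 300 mg/kg, read at 1/2 h and 4 h. One animal per dose and time point, scored as 0/1 (no activity) or 1/1 (noticeable activity).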

Mus musculus [3] = assay: Anticonvulsant activity in Albino mouse by MES test at 100 mg/kg, ip after 30 mins; type: functional, organism-based; set-up: dose 100 mg/kg; how it was run: as §2
Mus musculus [4] = assay: Antidepressant activity in Albino mouse assessed as duration of immobility at 10 mg/kg, ip by forced-swimming test relative to control; type: functional; details: route intraperitoneal; how it was run: as §1
Mus musculus [5] = assay: Neurotoxicity in Albino mouse at 100 mg/kg, ip after 30 mins by RotaRod test; type: toxicity, organism-based; set-up: dose 100 mg/kg, route intraperitoneal; details: in vivo, 0.5 h; how it was run: as §2
Mus musculus [6] = assay: Neurotoxicity in Albino mouse at 300 mg/kg, ip after 30 mins by RotaRod test; type: toxicity, organism-based; set-up: dose 300 mg/kg, route intraperitoneal; details: in vivo, 0.5 h; how it was run: as §2
Mus musculus [7] = assay: Anticonvulsant activity in Albino mouse at 300 mg/kg, ip after 4 hrs by MES test; type: functional, organism-based; set-up: dose 300 mg/kg; how it was run: as §2
Mus musculus [8] = assay: Neurotoxicity in Albino mouse at 30 mg/kg, ip after 30 mins by RotaRod test; type: toxicity, organism-based; set-up: dose 30 mg/kg, route intraperitoneal; details: in vivo, 0.5 h; how it was run: as §2
Mus musculus [9] = assay: Neurotoxicity in Albino mouse at 30 mg/kg, ip after 4 hrs by RotaRod test; type: toxicity, organism-based; set-up: dose 30 mg/kg, route intraperitoneal; details: in vivo; how it was run: as §2
Mus musculus [10] = assay: Neurotoxicity in Albino mouse at 100 mg/kg, ip after 4 hrs by RotaRod test; type: toxicity, organism-based; set-up: dose 100 mg/kg, route intraperitoneal; details: in vivo; how it was run: as §2
Mus musculus [11] = assay: Anticonvulsant activity against metrazole-induced seizures in Albino mouse at 100 mg/kg, ip after 30 mins by scMet assay; type: functional, organism-based; set-up: dose 100 mg/kg; how it was run: as §2
Mus musculus [12] = assay: Anticonvulsant activity in Albino mouse at 30 mg/kg, ip after 4 hrs by MES test; type: functional, organism-based; set-up: dose 30 mg/kg; how it was run: as §2
Mus musculus [13] = assay: Anticonvulsant activity in Albino mouse by MES test at 300 mg/kg, ip after 30 mins; type: functional, organism-based; set-up: dose 300 mg/kg; how it was run: as §2
Mus musculus [14] = assay: Anticonvulsant activity in Albino mouse by MES test at 30mg/kg, ip after 30 mins; type: functional, organism-based; how it was run: as §2
Mus musculus [15] = assay: Anticonvulsant activity in Albino mouse at 100 mg/kg, ip after 4 hrs by MES test; type: functional, organism-based; set-up: dose 100 mg/kg; how it was run: as §2
Mus musculus [16] = assay: Anticonvulsant activity against metrazole-induced seizures in Albino mouse at 100 mg/kg, ip after 4 hrs by scMet assay; type: functional, organism-based; set-up: dose 100 mg/kg; how it was run: as §2
Mus musculus [17] = assay: Anticonvulsant activity against metrazole-induced seizures in Albino mouse at 300 mg/kg, ip after 30 mins by scMet assay; type: functional, organism-based; set-up: dose 300 mg/kg; how it was run: as §2
Mus musculus [18] = assay: Anticonvulsant activity against metrazole-induced seizures in Albino mouse at 300 mg/kg, ip after 4 hrs by scMet assay; type: functional, organism-based; set-up: dose 300 mg/kg; how it was run: as §2
Mus musculus [19] = assay: Anticonvulsant activity against metrazole-induced seizures in Albino mouse at 30 mg/kg, ip after 4 hrs by scMet; type: functional, organism-based; set-up: dose 30 mg/kg; how it was run: as §2
Mus musculus [20] = assay: Anticonvulsant activity against metrazole-induced seizures in Albino mouse at 30 mg/kg, ip after 30 mins by scMet assay; type: functional, organism-based; set-up: dose 30 mg/kg; how it was run: as §2

c1ccc(C2CC(c3ccco3)=NN2c2ccccc2)cc1 (stereo not given)
Activity (Mus musculus [1]): 213 s | Activity (Mus musculus [2]): Not Active | Activity (Mus musculus [3]): inactive | Activity (Mus musculus [4]): 1.42% | Activity (Mus musculus [5]): Not Active | Activity (Mus musculus [6]): Not Active | Activity (Mus musculus [7]): inactive | Activity (Mus musculus [8]): Not Active | Activity (Mus musculus [9]): Not Active | Activity (Mus musculus [10]): Not Active | Activity (Mus musculus [11]): inactive | Activity (Mus musculus [12]): inactive | Activity (Mus musculus [13]): inactive | Activity (Mus musculus [14]): inactive | Activity (Mus musculus [15]): inactive | Activity (Mus musculus [16]): inactive | Activity (Mus musculus [17]): inactive | Activity (Mus musculus [18]): Active | Activity (Mus musculus [19]): inactive | Activity (Mus musculus [20]): inactive

CCNC(=S)N1N=C(c2ccco2)CC1c1ccccc1 (stereo not given)
Activity (Mus musculus [1]): 139 s | Activity (Mus musculus [2]): Not Active | Activity (Mus musculus [3]): inactive | Activity (Mus musculus [4]): -33.8% | Activity (Mus musculus [5]): Not Active | Activity (Mus musculus [6]): Not Active | Activity (Mus musculus [7]): inactive | Activity (Mus musculus [8]): Not Active | Activity (Mus musculus [9]): Not Active | Activity (Mus musculus [10]): Not Active | Activity (Mus musculus [11]): inactive | Activity (Mus musculus [12]): inactive | Activity (Mus musculus [13]): inactive | Activity (Mus musculus [14]): inactive | Activity (Mus musculus [15]): inactive | Activity (Mus musculus [16]): inactive | Activity (Mus musculus [17]): Active | Activity (Mus musculus [18]): inactive | Activity (Mus musculus [19]): inactive | Activity (Mus musculus [20]): inactive
